Experiment [1] addresses T1, P2Y purinoceptor 12 (Homo sapiens, UniProt Q9H244). Description: Competitive antagonist activity at human P2Y12 receptor expressed in CHO cells assessed as forskolin/ 2-methylthio-ADP-induced cAMP production preincubated for 10 mins followed 2-methylthio-ADP addition measured after 3.5 hrs by luciferase reporter gene assay. It counts as functional, cell-based. The settings on record: read-out: pA2 (converted).

For experiment [2], the target named is T2, P2Y purinoceptor 4 (Homo sapiens, UniProt P51582). Description: Antagonist activity at human P2Y4 receptor transfected in human 1321N1 cells assessed as inhibition of UTP-activated intracellular calcium mobilization preincubated for 30 mins followed by UTP addition by fluo-4-dye based fluorescence assay. It counts as functional, cell-based. A digest of the protocol:
(§1)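 1321N1 astrocytoma cells stably expressing the human P2Y subtype, grown in DMEM with 10 % FCS and 200 μg/mL G418 at 37 °C. Plated 50,000 cells/well about 24 h before testing. Cells loaded with fluo-4 AM for 1 h, then placed in HBSS and preincubated 30 min with compound. Agonist was injected at about EC80: ADP 500 nM (P2Y1), UTP 500 nM (P2Y2, P2Y4), UDP 750 nM (P2Y6). Fluorescence read at ex 488/em 525 nm. At least three independent experiments in duplicate. IC50 obtained by nonlinear regression.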

The target of experiment [3] is T2, P2Y purinoceptor 4. As to the kind of experiment: Antagonist activity at human P2Y4 receptor transfected in human 1321N1 cells assessed as inhibition of UTP-activated intracellular calcium mobilization at 100 uM preincubated for 30 mins followed by UTP addition by fluo-4-dye based fluorescence assay. In kind it is functional, cell-based.
The target of experiment [4] is T3, P2Y purinoceptor 1 (Homo sapiens, UniProt P47900). As to the kind of experiment: Antagonist activity at human P2Y1 receptor transfected in human 1321N1 cells assessed as inhibition of ADP-activated intracellular calcium mobilization preincubated for 30 mins followed by ADP addition by fluo-4-dye based fluorescence assay. In kind it is functional, cell-based. A digest of the protocol:
as §1

A further experiment deals with P2Y purinoceptor 2 (Homo sapiens, UniProt P41231). Description: Antagonist activity at human P2Y2 receptor transfected in human 1321N1 cells assessed as inhibition of UTP-activated intracellular calcium mobilization preincubated for 30 mins followed by UTP addition by fluo-4-dye based fluorescence assay. In kind it is functional, cell-based. Summed up: as §1
Sequence of P2Y purinoceptor 2 (P41231 whole entry): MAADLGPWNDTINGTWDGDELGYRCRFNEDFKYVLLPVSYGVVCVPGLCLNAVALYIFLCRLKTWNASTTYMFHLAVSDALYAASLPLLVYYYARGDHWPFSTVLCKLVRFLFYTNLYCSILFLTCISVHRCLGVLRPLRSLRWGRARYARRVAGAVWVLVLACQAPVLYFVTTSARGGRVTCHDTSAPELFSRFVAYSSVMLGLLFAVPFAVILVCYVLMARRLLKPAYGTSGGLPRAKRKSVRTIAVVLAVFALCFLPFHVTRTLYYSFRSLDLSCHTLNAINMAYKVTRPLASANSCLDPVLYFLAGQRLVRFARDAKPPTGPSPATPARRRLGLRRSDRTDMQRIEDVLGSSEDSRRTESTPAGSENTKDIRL
The target of experiment [5] is T4, P2Y purinoceptor 6 (Homo sapiens, UniProt Q15077). Description: Antagonist activity at human P2Y6 receptor transfected in human 1321N1 cells assessed as inhibition of UDP-activated intracellular calcium mobilization preincubated for 30 mins followed by UDP addition by fluo-4-dye based fluorescence assay. It counts as functional, cell-based. Summed up: as §1
T4 sequence (Q15077 whole entry): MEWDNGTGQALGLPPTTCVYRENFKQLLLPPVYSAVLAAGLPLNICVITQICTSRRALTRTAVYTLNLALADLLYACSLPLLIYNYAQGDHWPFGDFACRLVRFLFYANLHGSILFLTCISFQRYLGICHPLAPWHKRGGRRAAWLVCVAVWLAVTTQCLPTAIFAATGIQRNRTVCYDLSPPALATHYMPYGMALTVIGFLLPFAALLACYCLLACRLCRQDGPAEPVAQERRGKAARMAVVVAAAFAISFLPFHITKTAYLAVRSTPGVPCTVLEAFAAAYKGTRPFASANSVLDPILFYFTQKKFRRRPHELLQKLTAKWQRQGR
Experiment [6] deals with T1, P2Y purinoceptor 12. As to the kind of experiment: Antagonist activity at human P2Y12 receptor expressed in CHO cells assessed as inhibition of 2-MeSADP-induced beta-arrestin translocation preincubated for 30 mins followed by 2-MeSADP addition measured after 90 mins by luminescence-based topcount method. In kind it is cell-based.
For experiment [7], the target named is T2, P2Y purinoceptor 4. As to the kind of experiment: Non-competitive antagonist activity at human P2Y4 receptor transfected in human 1321N1 cells assessed as inhibition of UTP-activated intracellular calcium mobilization at 15 uM preincubated for 30 mins followed by UTP addition by fluo-4-dye based fluorescence assay. In kind it is functional, cell-based. A digest of the protocol:
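Fluo-4-loaded 1321N1 cells stably expressing human P2Y4 were preincubated 30 min with fixed antagonist concentrations up to 15 μM in HBSS. Full UTP concentration-response curves were then recorded by injecting UTP and reading fluorescence immediately (ex 488/em 525 nm). The mode of antagonism was judged from depression of the maximum versus rightward shift. EC50 values were compared by unpaired t-test.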

Experiment [8] concerns the target T4, P2Y purinoceptor 6. Description: Antagonist activity at human P2Y6 receptor transfected in human 1321N1 cells assessed as inhibition of UDP-activated intracellular calcium mobilization at 50 uM preincubated for 30 mins followed by UDP addition by fluo-4-dye based fluorescence assay. It counts as functional, cell-based.
Experiment [9] concerns the target T3, P2Y purinoceptor 1. Description: Antagonist activity at human P2Y1 receptor transfected in human 1321N1 cells assessed as inhibition of ADP-activated intracellular calcium mobilization at 50 uM preincubated for 30 mins followed by ADP addition by fluo-4-dye based fluorescence assay. In kind it is functional, cell-based.

“And” between values parts separate entries of the source, which are not always exact repeats. Identical values can stand only once. The source made the active and inactive calls. The rule behind the calls is not given here. Where only a bound is given, the exact number is not on record here.

T2 sequence (P51582 whole entry): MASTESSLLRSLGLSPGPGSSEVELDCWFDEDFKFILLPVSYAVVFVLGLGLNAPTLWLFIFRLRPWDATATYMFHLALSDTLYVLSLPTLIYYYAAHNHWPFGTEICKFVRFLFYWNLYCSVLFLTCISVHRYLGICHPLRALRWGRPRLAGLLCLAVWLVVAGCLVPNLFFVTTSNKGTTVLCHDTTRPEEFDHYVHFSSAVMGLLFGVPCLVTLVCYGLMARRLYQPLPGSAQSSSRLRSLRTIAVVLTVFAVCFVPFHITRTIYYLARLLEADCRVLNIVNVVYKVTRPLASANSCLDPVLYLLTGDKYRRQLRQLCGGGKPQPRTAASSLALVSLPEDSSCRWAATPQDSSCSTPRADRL
T3 sequence (P47900 whole entry): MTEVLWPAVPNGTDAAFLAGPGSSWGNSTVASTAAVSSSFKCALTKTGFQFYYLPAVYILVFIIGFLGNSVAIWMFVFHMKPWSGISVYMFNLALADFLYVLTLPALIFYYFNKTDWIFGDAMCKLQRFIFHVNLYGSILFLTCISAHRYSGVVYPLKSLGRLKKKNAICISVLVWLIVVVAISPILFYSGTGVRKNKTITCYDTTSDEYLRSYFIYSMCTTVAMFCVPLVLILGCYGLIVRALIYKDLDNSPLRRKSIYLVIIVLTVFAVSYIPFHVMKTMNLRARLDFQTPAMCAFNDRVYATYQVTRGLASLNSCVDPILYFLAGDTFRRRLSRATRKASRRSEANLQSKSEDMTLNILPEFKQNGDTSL
T1 sequence (Q9H244 whole entry): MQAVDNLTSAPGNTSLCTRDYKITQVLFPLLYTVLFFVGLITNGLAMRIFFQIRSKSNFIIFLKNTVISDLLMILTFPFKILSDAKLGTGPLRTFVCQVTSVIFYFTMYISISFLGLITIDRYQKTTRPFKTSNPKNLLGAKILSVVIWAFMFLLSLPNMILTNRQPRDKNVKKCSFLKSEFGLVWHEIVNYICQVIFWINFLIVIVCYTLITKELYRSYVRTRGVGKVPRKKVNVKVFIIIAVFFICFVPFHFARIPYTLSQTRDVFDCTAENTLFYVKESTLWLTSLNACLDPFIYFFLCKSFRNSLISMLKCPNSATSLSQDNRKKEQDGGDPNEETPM

As to `Nc1c(S(=O)(=O)O)cc(Nc2ccc(Nc3ccccc3)c(S(=O)(=O)O)c2)c2c1C(=O)c1ccccc1C2=O`, the Kb on P2Y purinoceptor 12 [1] was 0.000158 µM.
For `Cc1cc(Nc2ccc(F)cc2C(=O)O)c2c(c1N)C(=O)c1ccccc1C2=O`, at P2Y purinoceptor 4 [2], the IC50 was found to be 100 µM. Moreover, the inhibition on P2Y purinoceptor 4 [3] came to 57%.
As to `Nc1c(S(=O)(=O)O)cc(Nc2ccc(Cl)cc2C(=O)O)c2c1C(=O)c1ccccc1C2=O`, the IC50 at P2Y purinoceptor 4 [2] was over 100 µM. For the same compound, the inhibition on P2Y purinoceptor 4 [3] came out at 31%.
The corresponding values for `Nc1c(S(=O)(=O)O)cc(Nc2cccc(F)c2C(=O)O)c2c1C(=O)c1ccccc1C2=O` are over 100 µM and 10%.
Regarding `Nc1c(S(=O)(=O)O)cc(Nc2ccccc2)c2c1C(=O)c1ccccc1C2=O` [ACID BLUE 25], the IC50 is 1.97 to 3.1 µM on P2Y purinoceptor 4 [2]; 17.6 µM on P2Y purinoceptor 1 [4]; 17.1 µM at P2Y purinoceptor 2; 2.79 µM on P2Y purinoceptor 6 [5]; 3.12 µM at P2Y purinoceptor 12 [6].
For `Cc1ccc(C)c(Sc2ccc(Nc3cc(S(=O)(=O)O)c(N)c4c3C(=O)c3ccccc3C4=O)cc2)c1`, the half-inhibitory concentration (IC50) was 0.395 µM at P2Y purinoceptor 4 [2]; 2.72 µM on P2Y purinoceptor 1 [4]; 6.52 µM on P2Y purinoceptor 2; 2.67 µM at P2Y purinoceptor 6 [5]; 2.96 µM on P2Y purinoceptor 12 [6].
Taken in the same sequence, the figures for `Cc1ccc(Sc2ccc(Nc3cc(S(=O)(=O)O)c(N)c4c3C(=O)c3ccccc3C4=O)cc2)cc1C` were 0.482 µM, 4.55 µM, 10.2 µM, 4.36 µM and 2.34 µM.
Regarding `Cc1ccc(Sc2ccc(Nc3cc(S(=O)(=O)O)c(N)c4c3C(=O)c3ccccc3C4=O)cc2)c(C)c1`, the IC50 at P2Y purinoceptor 4 [2] came to 0.233 µM; on P2Y purinoceptor 1 [4], 5.48 µM; at P2Y purinoceptor 2 it was 8.54 µM; on P2Y purinoceptor 6 [5], 12.5 µM; at P2Y purinoceptor 12 [6], 2.41 µM. In addition, the inhibition result on P2Y purinoceptor 4 [7] is “Active”.
As for `Cc1cc(Nc2cc(S(=O)(=O)O)c(N)c3c2C(=O)c2ccccc2C3=O)ccc1O`, the IC50 turned out to be 0.746 µM on P2Y purinoceptor 4 [2]; 7.65 µM at P2Y purinoceptor 1 [4]; 16.4 µM on P2Y purinoceptor 2; 4.75 µM at P2Y purinoceptor 6 [5]; 0.0604 µM at P2Y purinoceptor 12 [6].
Consider `Nc1c(S(=O)(=O)O)cc(Nc2cc(F)ccc2C(=O)O)c2c1C(=O)c1ccccc1C2=O`, for which, on P2Y purinoceptor 4 [2], the IC50 is over 100 µM. Besides, at P2Y purinoceptor 4 [3], the inhibition was determined as 33%.
Regarding `Nc1c(S(=O)(=O)O)cc(Nc2ccc(F)cc2C(=O)O)c2c1C(=O)c1ccccc1C2=O`, the inhibition at P2Y purinoceptor 4 [3] is 17% and 25%.
Take `Nc1c(S(=O)(=O)O)cc(Nc2ccc(SCc3cccnc3)cc2)c2c1C(=O)c1ccccc1C2=O`: the inhibition on P2Y purinoceptor 6 [8] is 12%; on P2Y purinoceptor 1 [9], 61%. Besides, the concentration for half-maximal inhibition (IC50) at P2Y purinoceptor 4 [2] was 0.409 µM; on P2Y purinoceptor 1 [4], 25 µM; on P2Y purinoceptor 2, 13.1 µM; at P2Y purinoceptor 6 [5], over 100 µM; on P2Y purinoceptor 12 [6] it was 3.59 µM.
